ChEMBL document CHEMBL3297722, “Design, synthesis and docking studies of some novel (R)-2-(4'-chlorophenyl)-3-(4'-nitrophenyl)-1,2,3,5-tetrahydrobenzo[4,5] imidazo [1,2-c]pyrimidin-4-ol derivatives as antitubercular agents” (Eur J Med Chem, 2014)
Values after ≈ are worked out from the molar mass of the structure shown.

Tests used:
[1] = tested on: Mycobacterium tuberculosis; test: Antitubercular activity against Mycobacterium tuberculosis H37Rv ATCC 27294 in 7H9/ADC/Tween medium after 2 weeks by broth microdilution method; format: functional; details: H37Rv ATCC 27294, 336 h
Outline: (§1)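 Two-fold serial dilutions from DMSO stocks added to medium; equal volume of H37Rv diluted to 10,000 cells/mL in the same medium. DMSO-only wells; isoniazid positive control. 37 °C; growth read by inverted enlarging mirror. Quadruplicate. MIC = lowest concentration completely inhibiting growth.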

[2] = tested on: Mycobacterium tuberculosis; test: Antitubercular activity against Mycobacterium tuberculosis H37Rv ATCC 27294 in GAST/Fe medium after 1 week by broth microdilution method; format: functional; details: H37Rv ATCC 27294, 168 h; outline: as §1
[3] = tested on: Mycobacterium tuberculosis; test: Antitubercular activity against Mycobacterium tuberculosis H37Rv ATCC 27294 in GAST/Fe medium after 2 weeks by broth microdilution method; format: functional; details: H37Rv ATCC 27294, 336 h; outline: as §1
[4] = tested on: Mycobacterium tuberculosis; test: Antitubercular activity against Mycobacterium tuberculosis H37Rv ATCC 27294 in 7H9/ADC/Tween medium after 1 week by broth microdilution method; format: functional; details: H37Rv ATCC 27294, 168 h; outline: as §1
[5] = Cytotoxicity against African green monkey Vero cells assessed as survival at 25 ug/ml after 48 hrs by Cell-Titre Blue assay; format: cell-based; details: chlorocebus sabaeus, read-out: Survival
Outline: (§2)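 Vero cells in DMEM with 10% FBS, seeded at 20,000 cells/well and left to adhere overnight at 37 °C, 5% CO2. Medium then replaced with fresh medium containing compound, 48 h. Cell-Titer Blue added for a further 2 h; OD read at 560 nm. % survival = OD test/OD of DMSO-medium control ×100.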

[6] = Cytotoxicity against African green monkey Vero cells assessed as survival at 50 ug/ml after 48 hrs by Cell-Titre Blue assay; format: cell-based; details: chlorocebus sabaeus, read-out: Survival; outline: as §2

Compound | MIC [1] [µg/mL] | MIC [2] [µg/mL] | MIC [3] [µg/mL] | MIC [4] [µg/mL] | viability at 48 h, 25 ug/ml [5] [%] | viability at 48 h, 50 ug/ml [6] [%]
COc1ccc(O)c([C@@H]2C(O)=C3Nc4ccccc4N3CN2c2ccc(C(=O)O)cc2)c1 | > 100 | > 100 | > 100 | > 100 |  | 
COc1ccccc1N1CN2C(=C(O)[C@H]1c1ccccc1O)Nc1ccccc12 | 75 (≈ 194 µM) | 19 (≈ 49 µM) | 25 (≈ 64.5 µM) | 50 (≈ 129 µM) | 63 | 69
COc1ccc([C@@H]2C(O)=C3Nc4ccccc4N3CN2c2ccc(OC)cc2)cc1 | ≥ 100 | 50 (≈ 125 µM) | 75 (≈ 187 µM) | 100 (≈ 249 µM) |  | 
COc1ccc(N2CN3C(=C(O)[C@H]2c2cccc(-c4ccccn4)c2)Nc2ccccc23)cc1 | > 100 | 12.5 (≈ 27.9 µM) | 19 (≈ 42.4 µM) | ≥ 100 | 66 | 56
COc1ccc(N2CN3C(=C(O)[C@H]2c2cccc(Br)c2)Nc2ccccc23)cc1 | > 100 | > 100 | > 100 | > 100 |  | 
O=[N+]([O-])c1ccc(N2CN3C(=C(O)[C@H]2c2ccccc2[N+](=O)[O-])Nc2ccccc23)cc1 | 50 (≈ 116 µM) | 37 (≈ 85.8 µM) | 37 (≈ 85.8 µM) | 37 (≈ 85.8 µM) | 53 | 61
OC1=C2Nc3ccccc3N2CN(c2c(Cl)cccc2Cl)[C@@H]1c1cccc(O)c1 | 50 (≈ 117 µM) | 6.25 (≈ 14.7 µM) | 9.4 (≈ 22.1 µM) | 37 (≈ 86.8 µM) | 63 | 61
COc1ccccc1[C@@H]1C(O)=C2Nc3ccccc3N2CN1c1c(C)cccc1C | > 100 | 100 (≈ 250 µM) | 100 (≈ 250 µM) | 50 (≈ 125 µM) |  | 
COc1ccccc1[C@@H]1C(O)=C2Nc3ccccc3N2CN1c1cc(Cl)cc(Cl)c1 | 100 (≈ 227 µM) | 50 (≈ 114 µM) | 100 (≈ 227 µM) | 100 (≈ 227 µM) |  | 
Cc1ccc([C@@H]2C(O)=C3Nc4ccccc4N3CN2c2c(C)cccc2C)c(N)c1C | > 100 | 37 (≈ 89.7 µM) | 75 (≈ 182 µM) | 100 (≈ 242 µM) | 64 | 73
OC1=C2Nc3ccccc3N2CN(c2ccc(Br)cc2)[C@@H]1c1ccc(O)cc1 | > 100 | 75 (≈ 172 µM) | 75 (≈ 172 µM) | ≥ 100 |  | 
COc1ccc([C@@H]2C(O)=C3Nc4ccccc4N3CN2c2cc(Cl)cc(Cl)c2)cc1OC | > 100 | 100 (≈ 213 µM) | > 100 | > 100 |  | 
OC1=C2Nc3ccccc3N2CN(c2cc(Cl)cc(Cl)c2)[C@@H]1c1ccccc1Cl | > 100 | > 100 | > 100 | ≥ 100 |  | 
OC1=C2Nc3ccccc3N2CN(c2cc(Cl)cc(Cl)c2)[C@@H]1c1ccc(Cl)cc1 | ≥ 100 | 37 (≈ 83.2 µM) | 50 (≈ 112 µM) | 100 (≈ 225 µM) | 63 | 69
O=[N+]([O-])c1ccc(N2CN3C(=C(O)[C@H]2c2cccc([N+](=O)[O-])c2)Nc2ccccc23)cc1 | 37 (≈ 85.8 µM) | 3.13 (≈ 7.26 µM) | 4.7 (≈ 10.9 µM) | 25 (≈ 57.9 µM) | 66 | 69
O=[N+]([O-])c1ccc([C@@H]2C(O)=C3Nc4ccccc4N3CN2c2ccc(Cl)cc2)cc1 | > 100 | 100 (≈ 238 µM) | > 100 | > 100 |  | 
Cc1cccc(C)c1N1CN2C(=C(O)[C@H]1c1ccc(O)cc1)Nc1ccccc12 | 19 (≈ 49.3 µM) | 6.25 (≈ 16.2 µM) | 9.4 (≈ 24.4 µM) | 12.5 (≈ 32.4 µM) | 66 | 63
NNC(=O)c1ccncc1 [ISONIAZID] | 0.02 (≈ 0.146 µM) | 0.02 (≈ 0.146 µM) | 0.02 (≈ 0.146 µM) | 0.02 (≈ 0.146 µM) | 100 | 100
